# Activity calls are given as the source filed them. No cut-off for these calls is given here.
# Tests used:
# [1] = test system: MDA-MB-436; test: Induction of DNA damage in human MDA-MB-436 cells assessed as increase in gammaH2AX foci formation incubated for 24 hrs by Western blot analysis; format: functional, cell-based; conditions: dose microM 0.1-10, time 24.0 hrs
# How it was run: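 MDA-MB-436 (BRCA1-/-) or Capan-1 (BRCA2-/-) cells were treated 24 h at the indicated concentrations. Lysis was in RIPA buffer with protease inhibitors, and 20-30 μg protein was run on SDS-PAGE. Blots were probed for γH2AX, with β-tubulin as the loading control, and detected by ECL.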
# [2] = Cmax in ICR mouse at 25 mg/kg, ip by LC-tandem mass spectrometry analysis; format: ADME, organism-based; set-up: route intraperitoneal, dose 25 mg/kg; conditions: in vivo
# How it was run: (§1)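 Female ICR mice (20-23 g, 6-7 weeks old, n = 3) received a single 25 mg/kg intraperitoneal dose formulated in 5% DMSO/15% Solutol HS15/80% D5W. Plasma was sampled at 0.5, 1, 2, 4, 6, 8 and 24 h and protein-precipitated with methanol. Compound was quantified by LC-MS/MS against a standard curve.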
# [3] = Acute toxicity in Balb/c mouse assessed as weight loss at 25 to 50 mg/kg, ip administered 5 times a week for 3 weeks; format: organism-based; conditions: in vivo, 504 h, dose 25-50 mg/kg
# How it was run: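 Male BALB/c nude mice (5–6 weeks) received 5×10^6 Capan-1 cells s.c. in the right armpit. At a mean tumour volume of about 150 mm³, mice were randomised by tumour volume and body weight, 6 per group. Dosing was i.p. in 5% DMSO/20% PEG400/10% Cremophor EL/65% saline, once daily five times per week for 3 weeks. Body weight was measured 2–3 times weekly.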
# [4] = biological target: T1, Protein cereblon/Poly [ADP-ribose] polymerase 1 (Homo sapiens, UniProt P09874+Q96SW2); test: Protac activity at CRBN/PARP1 in human SW-620 cells assessed as induction of PARP1 degradation incubated for 24 hrs by Western blot analysis; format: cell-based
# How it was run: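 Concentration-response over a wide range, 24 h exposure; PARP1 quantified by western blot and normalized to β-tubulin density; DC50 derived from two biologically independent experiments.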
# Target sequence in this assay (P09874 whole entry): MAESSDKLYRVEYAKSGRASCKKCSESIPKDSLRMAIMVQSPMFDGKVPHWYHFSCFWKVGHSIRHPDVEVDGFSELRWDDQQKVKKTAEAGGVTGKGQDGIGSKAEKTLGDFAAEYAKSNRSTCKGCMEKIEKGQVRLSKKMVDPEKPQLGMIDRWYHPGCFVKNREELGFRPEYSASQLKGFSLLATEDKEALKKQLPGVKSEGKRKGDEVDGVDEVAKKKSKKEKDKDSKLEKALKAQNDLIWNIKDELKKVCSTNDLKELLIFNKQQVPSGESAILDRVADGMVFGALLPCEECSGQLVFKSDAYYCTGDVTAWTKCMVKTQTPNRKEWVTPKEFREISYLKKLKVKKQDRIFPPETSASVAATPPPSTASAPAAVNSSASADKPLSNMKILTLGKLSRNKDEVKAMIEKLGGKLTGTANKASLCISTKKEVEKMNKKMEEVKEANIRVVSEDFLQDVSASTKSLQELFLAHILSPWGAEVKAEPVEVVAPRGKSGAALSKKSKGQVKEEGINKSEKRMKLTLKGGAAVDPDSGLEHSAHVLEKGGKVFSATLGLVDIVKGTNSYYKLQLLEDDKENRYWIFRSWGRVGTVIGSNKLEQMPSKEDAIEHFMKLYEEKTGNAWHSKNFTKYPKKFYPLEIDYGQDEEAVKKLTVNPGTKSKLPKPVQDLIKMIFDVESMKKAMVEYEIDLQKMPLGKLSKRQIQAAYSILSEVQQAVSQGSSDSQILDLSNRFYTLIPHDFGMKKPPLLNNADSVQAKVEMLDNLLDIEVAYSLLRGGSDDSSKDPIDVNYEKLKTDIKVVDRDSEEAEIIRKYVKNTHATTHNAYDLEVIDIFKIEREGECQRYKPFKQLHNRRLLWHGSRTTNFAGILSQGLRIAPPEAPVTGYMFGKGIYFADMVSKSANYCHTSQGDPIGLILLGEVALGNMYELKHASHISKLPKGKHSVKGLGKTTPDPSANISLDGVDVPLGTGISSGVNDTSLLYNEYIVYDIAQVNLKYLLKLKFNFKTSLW
# Target sequence in this assay (Q96SW2 whole entry): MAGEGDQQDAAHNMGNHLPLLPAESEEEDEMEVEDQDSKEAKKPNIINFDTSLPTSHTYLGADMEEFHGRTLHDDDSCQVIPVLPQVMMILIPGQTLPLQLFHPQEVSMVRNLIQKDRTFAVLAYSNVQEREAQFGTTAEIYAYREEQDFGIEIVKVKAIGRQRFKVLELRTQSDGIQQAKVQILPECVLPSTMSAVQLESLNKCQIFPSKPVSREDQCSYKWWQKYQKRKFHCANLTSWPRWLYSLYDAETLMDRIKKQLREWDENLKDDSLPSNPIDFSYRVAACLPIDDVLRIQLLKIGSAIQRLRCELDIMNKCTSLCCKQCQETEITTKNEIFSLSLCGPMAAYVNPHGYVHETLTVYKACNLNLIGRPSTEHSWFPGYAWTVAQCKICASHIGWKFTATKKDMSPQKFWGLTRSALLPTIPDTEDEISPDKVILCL
# [5] = biological target: T1, Protein cereblon/Poly [ADP-ribose] polymerase 1; test: Protac activity at CRBN/PARP1 in human MDA-MB-436 cells assessed as induction of PARP1 degradation at 1 to 1000 nM incubated for 24 hrs by Western blot analysis; format: cell-based; conditions: dose nM 1-1000, time 24.0 hrs
# How it was run: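 PARP1 immunoblot of MDA-MB-436 lysates after 24 h exposure at 1, 10, 100 and 1000 nM; RIPA lysis, 20-30 µg protein per lane, β-tubulin as loading control, band density normalized to DMSO control.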
# Target sequence in this assay (P09874 2-1014 limits assumed): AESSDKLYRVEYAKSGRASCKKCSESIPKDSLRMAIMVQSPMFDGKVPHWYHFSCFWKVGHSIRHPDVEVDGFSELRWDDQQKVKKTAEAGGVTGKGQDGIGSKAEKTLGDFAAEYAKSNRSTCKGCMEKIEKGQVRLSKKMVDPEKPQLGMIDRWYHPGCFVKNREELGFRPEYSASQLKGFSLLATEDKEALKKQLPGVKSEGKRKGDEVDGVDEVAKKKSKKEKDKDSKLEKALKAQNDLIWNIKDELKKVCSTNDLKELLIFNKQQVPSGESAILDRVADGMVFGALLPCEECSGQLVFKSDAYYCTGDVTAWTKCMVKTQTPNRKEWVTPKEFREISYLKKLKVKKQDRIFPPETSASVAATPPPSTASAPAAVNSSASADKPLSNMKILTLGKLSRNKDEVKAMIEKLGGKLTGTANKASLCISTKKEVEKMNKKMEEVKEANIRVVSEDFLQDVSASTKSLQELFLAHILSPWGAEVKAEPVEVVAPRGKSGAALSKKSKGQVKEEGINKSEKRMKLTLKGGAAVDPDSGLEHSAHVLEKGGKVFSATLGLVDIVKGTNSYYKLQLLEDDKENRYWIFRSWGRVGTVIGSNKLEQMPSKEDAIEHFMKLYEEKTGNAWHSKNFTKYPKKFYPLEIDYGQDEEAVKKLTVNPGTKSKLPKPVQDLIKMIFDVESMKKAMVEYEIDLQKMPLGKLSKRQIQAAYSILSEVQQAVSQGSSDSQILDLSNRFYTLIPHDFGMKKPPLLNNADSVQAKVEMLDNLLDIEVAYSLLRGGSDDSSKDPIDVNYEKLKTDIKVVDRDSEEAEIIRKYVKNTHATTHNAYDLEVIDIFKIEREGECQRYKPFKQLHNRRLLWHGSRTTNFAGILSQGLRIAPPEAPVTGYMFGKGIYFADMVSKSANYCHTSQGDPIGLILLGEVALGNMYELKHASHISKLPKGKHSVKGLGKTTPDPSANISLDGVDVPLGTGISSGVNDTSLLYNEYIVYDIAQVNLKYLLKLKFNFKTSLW
# Target sequence in this assay (Q96SW2 whole entry partner): as the sequence (Q96SW2 whole entry) above
# [6] = Acute toxicity in Balb/c mouse xenografted with SW-620 cells assessed as lethality at 5 to 10 mg/kg, ip qd administered for 5 days in presence of TMZ; format: organism-based; conditions: in vivo, 120 h, dose 5-10 mg/kg, time 5 day
# How it was run: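 In male BALB/c nude mice (5–6 weeks), s.c. SW620 xenografts (6×10^6 cells, right armpit) were grown to about 150 mm³, then randomised, 6 per group. The agent was given once daily for 5 days, orally or i.p., in 5% DMSO/20% PEG400/10% Cremophor EL/65% saline. TMZ 50 mg/kg was given orally once daily for 5 days from day 0, 45 min after the agent. Body weight was measured 2–3 times weekly.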
# [7] = test system: CAPAN-1; test: Antitumor activity against Capan1 cells xenografted in Balb/c mouse assessed as tumor growth inhibition at 25 mg/kg, ip administered 5 times a week for 3 weeks; format: functional, organism-based
# How it was run: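 Male BALB/c nude mice (5-6 weeks old) carried subcutaneous Capan-1 xenografts (5×10^6 cells, right armpit). At ~150 mm³ they were randomized (6 per group). Dosing was 100 mg/kg by oral gavage daily for 21 days, or 25 mg/kg intraperitoneally 5 times a week for 3 weeks. Vehicle was 5% DMSO/20% PEG400/10% Cremophor EL/65% saline. Tumor volume was (length/2)×width², measured 2-3 times weekly.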
# [8] = Acute toxicity in Balb/c mouse xenografted with Capan1 cells assessed as lethality at 25 to 50 mg/kg, ip qd administered for 5 days in presence of cisplatin; format: organism-based; conditions: in vivo, 120 h, dose 25-50 mg/kg, time 5 day
# How it was run: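 Male BALB/c nude mice (5–6 weeks) carried s.c. Capan-1 xenografts (5×10^6 cells, right armpit) and were randomised at about 150 mm³, 6 per group. The agent was given once daily on days 0–4, by oral gavage or i.p., in DMSO/PEG400/Cremophor EL/saline vehicle. Cisplatin 6 mg/kg in saline was given i.p. on day 2, 45 min after the agent. Body weight was recorded 2–3 times weekly.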
# [9] = Plasma concentration in ICR mouse at 25 mg/kg, ip at 8 hrs postinjection by LC-tandem mass spectrometry analysis; format: ADME, organism-based; how it was run: as §1
# [10] = test system: NCM460; test: Cytotoxicity against human NCM460 cells assessed as reduction in cell viability incubated for 120 hrs by CCK-8 assay; format: cell-based; conditions: ncm460, 120 h
# [11] = biological target: T1, Protein cereblon/Poly [ADP-ribose] polymerase 1; test: Protac activity at CRBN/PARP1 in human Capan1 cells assessed as induction of PARP1 degradation at 1 to 1000 nM incubated for 24 hrs by Western blot analysis; format: cell-based; conditions: CAPAN-1, dose nM 1-1000, time 24.0 hrs
# How it was run: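 Capan-1 cells were treated 24 h (1-1000 nM, or a wider dose range for DC50). Lysis was in RIPA buffer with protease inhibitors, and 20-30 μg protein was blotted. PARP1 was normalized to β-tubulin and to DMSO control, quantified by densitometry. DC50 came from two independent experiments.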
# Target sequence in this assay (P09874 2-1014 limits assumed): as the sequence (P09874 2-1014 limits assumed) above
# Target sequence in this assay (Q96SW2 whole entry partner): as the sequence (Q96SW2 whole entry) above
# [12] = test system: CAPAN-1; test: Potentiation of cisplatin induced antitumor activity against CAPAN-1 cells xenografted in Balb/c mouse administered intraperitoneally once daily for 5 days; format: functional; conditions: dose mg/kg 25-50, time 5.0 day
# How it was run: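 Male BALB/c nude mice carried Capan-1 xenografts (5×10^6 cells s.c.), randomized at ~150 mm³ (6 per group). Treatment was 25 or 50 mg/kg intraperitoneally or 100 mg/kg by oral gavage, once daily on days 0-4. Cisplatin 6 mg/kg in saline was given intraperitoneally on day 2, 45 min after the partner drug. Tumor volume and body weight were measured 2-3 times weekly.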
# [13] = test system: PC-3; test: Antiproliferation activity against human PC-3 assessed as cell growth inhibition incubated for 7 days by CCK-8 assay; format: functional, cell-based; conditions: time 7.0 day
# How it was run: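 Cells were sub-cultured at least twice and seeded for 24 h before dosing. Compounds came from 10 mM DMSO stocks, given as 10 points of 3-fold serial dilution starting at 10-20 μM. Incubation was about 7 days (Capan-1 13 days) at 37 °C, 5% CO2. Read-out was CCK-8 absorbance at 450 nm, as % growth versus DMSO wells (duplicate wells). IC50 was fitted by nonlinear regression; three independent experiments.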
# [14] = biological target: T1, Protein cereblon/Poly [ADP-ribose] polymerase 1; test: Protac activity at CRBN/PARP1 in human SW-620 cells assessed as induction of PARP1 degradation at 10 nM incubated for 24 hrs by Western blot analysis relative to control; format: cell-based
# Target sequence in this assay (P09874 2-1014 limits assumed): as the sequence (P09874 2-1014 limits assumed) above
# Target sequence in this assay (Q96SW2 whole entry partner): as the sequence (Q96SW2 whole entry) above
structure (smiles),measurement,setting,value
O=C(CCCCCCCCCCC(=O)N1CCN(C(=O)c2cc(Cc3n[nH]c(=O)c4ccccc34)ccc2F)CC1)NCCNc1cccc2c1C(=O)N(C1CCC(=O)NC1=O)C2=O (centres undefined),Activity,[1],Dose-dependent effect
same,Cmax,[2],1.84 µg/mL
same,Activity,[3],Non-Toxic
same,DC50,[4],0.509 nM
same,Activity,[5],Active
same,Activity,[6],Non-Toxic
same,Activity,[7],Active
same,Activity,[8],Non-Toxic
same,concentration at 8 h,[9],0.095 µM
same,Activity,[10],Non-Toxic
same,Activity,[11],Active
same,Activity,[12],Dose-dependent effect
same,Activity,[13],Active
same,Activity,[14],> 99%
